pEC50, pIC50: −log10 of the molar value. ≈ marks a conversion by molar mass, not a printed value.
Target: Uracil-DNA glycosylase (Vaccinia virus (strain Western Reserve) (VACV) (Vaccinia virus (strainWR)), UniProt P04303)
Experiment: Inhibition of Vaccinia virus WR strain processivity factor D4 interaction with A20 protein assessed as inhibition of E9 DNA polymerase-mediated DIG-dUTP incorporation into DNA strand by rapid plate assay
Set-up: species or system Orthopoxvirus vaccinia
Conditions: not given
How it was run: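 Annealed biotinylated primer/100-bp template was coated on streptavidin plates. Compounds were 2-fold serial dilutions in DMSO. After 37 °C for 30 min, DIG-ELISA was read at 405 nm and normalised to DMSO and EDTA controls. Triplicates were used across at least three experiments.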

Row | Structure (SMILES) | pIC50
1 | CN(C)c1ccc(NC(=O)CSc2nc(-c3ccco3)cc(C(F)(F)F)n2)cc1 | 3.85
2 | Oc1ccc(Cl)cc1Sc1cc(Cl)ccc1O [FENTICLOR] | 4.41
3 | COc1ccc(NCc2nc3ccccc3n2CCOc2ccc(C)cc2)cc1 | < 3.70
4 | Cn1c(=O)n(C)c2cc(NS(=O)(=O)c3ccc(C(C)(C)C)cc3)c(NCc3ccccc3)cc21 | 3.88
5 | COc1cc(NC(=O)c2cccc3c2C(=O)N(C2CCCCC2)C3)cc(OC)c1OC | < 3.70
6 | COc1ccc(Nc2c(-c3cc(Br)ccc3O)nc3ncccn23)cc1OC | 3.70
7 | OC1COc2ccc(-c3cc(-c4ccc(F)cc4)c4c(n3)-c3cc(Cl)ccc3OC4)cc2N1 (configuration not stated) | < 3.70
8 | O=S(=O)(c1ccc(C2=CSC(Nc3ccc(F)cc3)N2CCCCCCO)cc1)N1CCCC1 (configuration not stated) | < 3.70
9 | O=C1c2ccccc2-c2onc3c2C1C(NC1CCCCC1)C=C3NCCO (configuration not stated) | 4.47
10 | CCOc1ccccc1C(=O)Nc1ccc2nc3c(c(Nc4ccc(OC)c(OC)c4)c2c1)CCCC3 | 3.98
11 | COc1cc(-c2nc3ccc(Cl)cn3c2Nc2ccc3c(c2)OCCO3)ccc1O | < 3.70
12 | COc1cc(-c2nc(-c3ccccc3)c(-c3ccc(Br)cc3)[nH]2)cc(OC)c1O | 4.04
13 | Cc1cc2n(n1)C(c1cc(C(C)(C)C)c(O)cc1O)Nc1ccccc1-2 (configuration not stated) | 3.86
14 | COc1ccc(Nc2nc(Nc3ccc(OC)cc3OC)nc(N3CCOCC3)n2)c(OC)c1 | < 3.70

System: not listed separately
Experiment: (§1) Cytotoxicity against african green monkey BSC1 cells infected with Vaccinia virus assessed as lactate dehydrogenase release after 20 hrs by microplate reader
Assay type: cell-based, BSC-1
Conditions: chlorocebus aethiops, BSC-1 cells infected with Vaccinia virus
How it was run: (§2)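 BSC-1 cells, seeded at 1 × 10^4 cells/well for 24 h, then received inhibitors at 2-fold serial dilutions in fresh medium with 1% DMSO for 20 h. LDH release into the medium was read at 492 nm after 30 min with reaction mixture in the dark. 2% Triton X-100 gave maximal release and 1% DMSO served as baseline. Triplicates were used, with three independent repeats, giving CC50.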

Row | Structure (SMILES) | CC50 at 20 h [µM]
15 | O=C1c2ccccc2-c2onc3c2C1C(NC1CCCCC1)C=C3NCCO (configuration not stated) | 127

System: BSC-1
Experiment: as §1
Assay type: cell-based
Conditions: chlorocebus aethiops, bsc-1, 20 h
How it was run: as §2

Row | Structure (SMILES) | CC50 [µM]
16 | CN(C)c1ccc(NC(=O)CSc2nc(-c3ccco3)cc(C(F)(F)F)n2)cc1 | 57.2
17 | COc1ccc(NCc2nc3ccccc3n2CCOc2ccc(C)cc2)cc1 | 121
18 | Cn1c(=O)n(C)c2cc(NS(=O)(=O)c3ccc(C(C)(C)C)cc3)c(NCc3ccccc3)cc21 | > 200
19 | COc1cc(NC(=O)c2cccc3c2C(=O)N(C2CCCCC2)C3)cc(OC)c1OC | > 200
20 | COc1ccc(Nc2c(-c3cc(Br)ccc3O)nc3ncccn23)cc1OC | > 200
21 | OC1COc2ccc(-c3cc(-c4ccc(F)cc4)c4c(n3)-c3cc(Cl)ccc3OC4)cc2N1 (configuration not stated) | > 200
22 | O=S(=O)(c1ccc(C2=CSC(Nc3ccc(F)cc3)N2CCCCCCO)cc1)N1CCCC1 (configuration not stated) | > 200
23 | CCOc1ccccc1C(=O)Nc1ccc2nc3c(c(Nc4ccc(OC)c(OC)c4)c2c1)CCCC3 | 73.7
24 | COc1cc(-c2nc3ccc(Cl)cn3c2Nc2ccc3c(c2)OCCO3)ccc1O | > 200
25 | COc1cc(-c2nc(-c3ccccc3)c(-c3ccc(Br)cc3)[nH]2)cc(OC)c1O | 57.2
26 | Cc1cc2n(n1)C(c1cc(C(C)(C)C)c(O)cc1O)Nc1ccccc1-2 (configuration not stated) | 92.8
27 | COc1ccc(Nc2nc(Nc3ccc(OC)cc3OC)nc(N3CCOCC3)n2)c(OC)c1 | 170

Target: Uracil-DNA glycosylase (Vaccinia virus (strain Western Reserve) (VACV) (Vaccinia virus (strainWR))) (UniProt P04303)
Experiment: Binding affinity at Vaccinia virus WR strain D4 assessed as change in unfolding transition temperature at 50 uM by thermofluor method
Conditions: not given
How it was run: (§3)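 Native D4 at 4 μM, His-tag removed and dialysed into buffer, was tested with or without 50 μM compound (final, 1% DMSO). Buffer was 25 mM Tris pH 7.2, 0.15 M NaCl, 5 mM ZnCl2, with Sypro Orange. Fluorescence was read from 25 to 80 °C at 1 °C/min. Tm is the unfolding midpoint, and ΔTm is Tm minus the DMSO mock. At least three independent experiments were run.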

Row | Structure (SMILES) | ΔTm [°C]
28 | CN(C)c1ccc(NC(=O)CSc2nc(-c3ccco3)cc(C(F)(F)F)n2)cc1 | -1.7
29 | COc1ccc(NCc2nc3ccccc3n2CCOc2ccc(C)cc2)cc1 | -3.2
30 | Cn1c(=O)n(C)c2cc(NS(=O)(=O)c3ccc(C(C)(C)C)cc3)c(NCc3ccccc3)cc21 | 10
31 | COc1cc(NC(=O)c2cccc3c2C(=O)N(C2CCCCC2)C3)cc(OC)c1OC | -4.9
32 | COc1ccc(Nc2c(-c3cc(Br)ccc3O)nc3ncccn23)cc1OC | -0.1
33 | OC1COc2ccc(-c3cc(-c4ccc(F)cc4)c4c(n3)-c3cc(Cl)ccc3OC4)cc2N1 (configuration not stated) | -3.5
34 | O=S(=O)(c1ccc(C2=CSC(Nc3ccc(F)cc3)N2CCCCCCO)cc1)N1CCCC1 (configuration not stated) | -3.3
35 | CCOc1ccccc1C(=O)Nc1ccc2nc3c(c(Nc4ccc(OC)c(OC)c4)c2c1)CCCC3 | -2.1
36 | COc1cc(-c2nc3ccc(Cl)cn3c2Nc2ccc3c(c2)OCCO3)ccc1O | -1.5
37 | COc1cc(-c2nc(-c3ccccc3)c(-c3ccc(Br)cc3)[nH]2)cc(OC)c1O | 4.6
38 | Cc1cc2n(n1)C(c1cc(C(C)(C)C)c(O)cc1O)Nc1ccccc1-2 (configuration not stated) | 4.9
39 | COc1ccc(Nc2nc(Nc3ccc(OC)cc3OC)nc(N3CCOCC3)n2)c(OC)c1 | -3.4

System: not listed separately
Experiment: Solubility of the compound in phosphate buffer by chemiluminescence of total nitrogen contents
Assay type: physicochemical
Conditions: buffer

Row | Structure (SMILES) | solubility [µg/mL]
40 | Cn1c(=O)n(C)c2cc(NS(=O)(=O)c3ccc(C(C)(C)C)cc3)c(NCc3ccccc3)cc21 | 0.9 (≈ 1.88 µM)
41 | COc1cc(-c2nc(-c3ccccc3)c(-c3ccc(Br)cc3)[nH]2)cc(OC)c1O | 1.4 (≈ 3.1 µM)
42 | Cc1cc2n(n1)C(c1cc(C(C)(C)C)c(O)cc1O)Nc1ccccc1-2 (configuration not stated) | 19.1 (≈ 54.7 µM)

Same assay, conditions: phosphate buffer; read-out: solubility

Row | Structure (SMILES) | solubility [µg/mL]
43 | O=C1c2ccccc2-c2onc3c2C1C(NC1CCCCC1)C=C3NCCO (configuration not stated) | 1.4 (≈ 3.69 µM)

System: Vaccinia virus
Experiment: Antiviral activity against Vaccinia virus infected in BSC-1 cells by plaque reduction assay
Assay type: functional, organism-based
Conditions: Orthopoxvirus vaccinia

Row | Structure (SMILES) | pEC50
44 | CN(C)c1ccc(NC(=O)CSc2nc(-c3ccco3)cc(C(F)(F)F)n2)cc1 | < 3.70
45 | Oc1ccc(Cl)cc1Sc1cc(Cl)ccc1O [FENTICLOR] | 4.73
46 | COc1ccc(NCc2nc3ccccc3n2CCOc2ccc(C)cc2)cc1 | 5.26
47 | Cn1c(=O)n(C)c2cc(NS(=O)(=O)c3ccc(C(C)(C)C)cc3)c(NCc3ccccc3)cc21 | 4.73
48 | COc1cc(NC(=O)c2cccc3c2C(=O)N(C2CCCCC2)C3)cc(OC)c1OC | < 3.70
49 | COc1ccc(Nc2c(-c3cc(Br)ccc3O)nc3ncccn23)cc1OC | 4.17
50 | OC1COc2ccc(-c3cc(-c4ccc(F)cc4)c4c(n3)-c3cc(Cl)ccc3OC4)cc2N1 (configuration not stated) | 4.13
51 | O=S(=O)(c1ccc(C2=CSC(Nc3ccc(F)cc3)N2CCCCCCO)cc1)N1CCCC1 (configuration not stated) | 5.49
52 | CCOc1ccccc1C(=O)Nc1ccc2nc3c(c(Nc4ccc(OC)c(OC)c4)c2c1)CCCC3 | < 3.70
53 | COc1cc(-c2nc3ccc(Cl)cn3c2Nc2ccc3c(c2)OCCO3)ccc1O | 4.97
54 | COc1cc(-c2nc(-c3ccccc3)c(-c3ccc(Br)cc3)[nH]2)cc(OC)c1O | 4.78
55 | Cc1cc2n(n1)C(c1cc(C(C)(C)C)c(O)cc1O)Nc1ccccc1-2 (configuration not stated) | 4.67

System: not listed separately
Experiment: Selectivity index, CC50 for African green monkey BSC-1 cells to EC50 for Vaccinia virus
Assay type: toxicity, cell-based
Conditions: read-out: Ratio CC50/EC50

Row | Structure (SMILES) | selectivity ratio
56 | CN(C)c1ccc(NC(=O)CSc2nc(-c3ccco3)cc(C(F)(F)F)n2)cc1 | 4
57 | COc1ccc(NCc2nc3ccccc3n2CCOc2ccc(C)cc2)cc1 | 22
58 | Cn1c(=O)n(C)c2cc(NS(=O)(=O)c3ccc(C(C)(C)C)cc3)c(NCc3ccccc3)cc21 | > 10
59 | COc1ccc(Nc2c(-c3cc(Br)ccc3O)nc3ncccn23)cc1OC | 3
60 | OC1COc2ccc(-c3cc(-c4ccc(F)cc4)c4c(n3)-c3cc(Cl)ccc3OC4)cc2N1 (configuration not stated) | 3
61 | O=S(=O)(c1ccc(C2=CSC(Nc3ccc(F)cc3)N2CCCCCCO)cc1)N1CCCC1 (configuration not stated) | 63
62 | CCOc1ccccc1C(=O)Nc1ccc2nc3c(c(Nc4ccc(OC)c(OC)c4)c2c1)CCCC3 | 11
63 | COc1cc(-c2nc3ccc(Cl)cn3c2Nc2ccc3c(c2)OCCO3)ccc1O | 18
64 | COc1cc(-c2nc(-c3ccccc3)c(-c3ccc(Br)cc3)[nH]2)cc(OC)c1O | 3
65 | Cc1cc2n(n1)C(c1cc(C(C)(C)C)c(O)cc1O)Nc1ccccc1-2 (configuration not stated) | 4

Target: Uracil-DNA glycosylase (Vaccinia virus (strain Western Reserve) (VACV) (Vaccinia virus (strainWR))) (UniProt P04303)
Experiment: Binding affinity at Vaccinia virus WR strain D4 assessed as melting temperature at 50 uM by thermofluor method
Conditions: not given
How it was run: as §3

Row | Structure (SMILES) | Tm [°C]
66 | CN(C)c1ccc(NC(=O)CSc2nc(-c3ccco3)cc(C(F)(F)F)n2)cc1 | 35.1
67 | COc1ccc(NCc2nc3ccccc3n2CCOc2ccc(C)cc2)cc1 | 35.2
68 | Cn1c(=O)n(C)c2cc(NS(=O)(=O)c3ccc(C(C)(C)C)cc3)c(NCc3ccccc3)cc21 | 48.4
69 | COc1cc(NC(=O)c2cccc3c2C(=O)N(C2CCCCC2)C3)cc(OC)c1OC | 33.2
70 | COc1ccc(Nc2c(-c3cc(Br)ccc3O)nc3ncccn23)cc1OC | 38.3
71 | OC1COc2ccc(-c3cc(-c4ccc(F)cc4)c4c(n3)-c3cc(Cl)ccc3OC4)cc2N1 (configuration not stated) | 34.9
72 | O=S(=O)(c1ccc(C2=CSC(Nc3ccc(F)cc3)N2CCCCCCO)cc1)N1CCCC1 (configuration not stated) | 35.1
73 | CCOc1ccccc1C(=O)Nc1ccc2nc3c(c(Nc4ccc(OC)c(OC)c4)c2c1)CCCC3 | 36.3
74 | COc1cc(-c2nc3ccc(Cl)cn3c2Nc2ccc3c(c2)OCCO3)ccc1O | 36.9
75 | COc1cc(-c2nc(-c3ccccc3)c(-c3ccc(Br)cc3)[nH]2)cc(OC)c1O | 43
76 | Cc1cc2n(n1)C(c1cc(C(C)(C)C)c(O)cc1O)Nc1ccccc1-2 (configuration not stated) | 44.3
77 | COc1ccc(Nc2nc(Nc3ccc(OC)cc3OC)nc(N3CCOCC3)n2)c(OC)c1 | 35
